Bioassay records deposited in PubChem by several laboratories.
Shown are actives, neighbours in structure and some others; about 1.1% of the full set was active somewhere.
KLK5 inh = kallikrein 5 (human) inhibition | Q9Y337 | hit rate 0.59% among 210,000 | recombinant hK5, fluorogenic AMC substrate cleavage | inhibition, % at 5 µM;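 active = inhibition of 40% or more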;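 also: 0% = enzyme controls without compound and 100% = no-enzyme blanks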
FXIa inh = factor XIa (human) inhibition; P03951; purified FXIa, Boc-Glu-Ala-Arg-AMC fluorogenic substrate; inhibition, % at 5 µM; hit rate 0.14% among 220,000;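 active = inhibition of at least 40%; inactive = inhibition below 40%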;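 also: fluorescence of freed AMC excited at 355 nm; 0% = enzyme without compound and 100% = no enzyme blank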
Target sequence (P03951 19-387 limits assumed): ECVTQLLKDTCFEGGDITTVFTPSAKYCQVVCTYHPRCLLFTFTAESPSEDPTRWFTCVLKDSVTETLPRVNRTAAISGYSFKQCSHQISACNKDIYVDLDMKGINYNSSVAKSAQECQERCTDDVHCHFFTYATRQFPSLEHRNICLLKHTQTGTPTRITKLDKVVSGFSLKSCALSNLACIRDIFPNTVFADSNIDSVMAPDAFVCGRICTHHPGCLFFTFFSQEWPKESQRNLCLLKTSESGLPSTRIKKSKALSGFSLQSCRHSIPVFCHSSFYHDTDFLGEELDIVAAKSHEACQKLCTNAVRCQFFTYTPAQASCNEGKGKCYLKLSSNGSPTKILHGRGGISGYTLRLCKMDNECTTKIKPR
Target sequence (P03951 388-625 limits assumed): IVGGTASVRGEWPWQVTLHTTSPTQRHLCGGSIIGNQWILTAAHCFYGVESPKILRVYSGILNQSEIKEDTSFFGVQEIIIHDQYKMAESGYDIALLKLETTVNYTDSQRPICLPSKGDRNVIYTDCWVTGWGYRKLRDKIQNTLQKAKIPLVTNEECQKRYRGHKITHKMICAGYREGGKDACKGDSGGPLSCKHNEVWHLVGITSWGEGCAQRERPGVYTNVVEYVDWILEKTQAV
FXIIa inh = blocks human coagulation factor XIIa protease activity; purified FXIIa, Boc-QGR-AMC fluorogenic substrate, 2 h; hit rate 0.3% among 220,000; AID 800; inhibition, % at 5 µM; P00748; in the data active = inhibition above about 40%;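 also: 0% = enzyme with no compound and 100% = blank without enzyme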
thrombin 1536 = thrombin (human) inhibition; P00734; alpha-thrombin, Boc-VPR-AMC fluorogenic substrate cleavage; inhibition, % at 5 µM; hit rate 0.26% among 220,000;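 active = inhibition at or above 40%; inactive = inhibition below 40%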;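 also: 0% = enzyme with no compound and 100% = wells without enzyme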
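Material: Human alpha-thrombin protein | Buffer or medium: pH 7.5 Tris-saline with Tween 20 | Reagent: Boc-VPR-AMC substrate, 15 µM final | Schedule: Reaction at ambient temperature | Detection: AMC fluorescence at 355 nm excitation and 460 nm emission | Evaluation: Percent inhibition scaled between no-compound controls and no-enzyme blanks | Controls: no-compound enzyme wells and no-enzyme blanks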
Furin inhibitor = inhibitors of human furin | P09958 | hit rate 0.061% among 220,000 | inhibition, % at 20 µM or 30 µM | purified furin, fluorogenic substrate cleavage; in the data active = inhibition above about 25%
* hit, by the source's call; x = no result given.

SMILES	KLK5 inh	FXIa inh	FXIIa inh	thrombin 1536	Furin inhibitor
CC(=O)c1cccc(NC(=O)C2CCCN(S(=O)(=O)c3cccc4cccnc34)C2)c1 (stereo not given)	-5	5	13	-1	-28
c1csc(-c2nn3c(Cn4cnc5ccccc54)nnc3s2)c1	4	6	12	3	-11
O=C(Cn1cnc2ccccc2c1=O)c1ccc(Cl)cc1	x	11	13	-5	-5
O=C(c1cccnc1)n1nc(-c2ccco2)nc1NCc1cccs1	0	2	8	97*	-20
CCNc1ccc2c(Cl)cc(=O)oc2c1	-48	31	56*	0	-17
Cc1ccc(/C=N/NC(=O)c2ccoc2C)s1	-8	-6	6	-6	1
COc1ccc(OC)c(NC(=S)NCc2cccnc2)c1	-14	3	14	-8	-18
Cc1nc(N2CCCCC2)c2ccsc2n1	4	-1	-8	-16	-15
COc1ccc(S(=O)(=O)n2nc(OC(=O)c3ccncc3)cc2N)cc1	1	2	7	1	-33
Nn1c(SCC(=O)Nc2ccc(F)cc2F)nnc1-c1cccnc1	41*	10	34	34	-16
C=C(C)COc1ccc(-c2nc(N)ncc2-c2ccc(OC)cc2)c(O)c1	1	0	6	-2	-6
COc1ccc(CNc2nc(-c3cccnc3)nn2C(=O)C(C)C)cc1	-15	-2	3	99*	-20
Oc1c(Cl)cc(Cl)cc1/C=C/c1ccc2cccc(O)c2n1	-2	2	x	1	-28
CCN(CC)C(=O)c1ccc(NS(=O)(=O)c2ccccc2)cc1	-23	3	9	3	4
CCN(CC)S(=O)(=O)c1ccc(OC)c(NS(=O)(=O)c2ccc(F)cc2)c1	42*	16	28	23	-22
Cc1ccc2nc(NC(=O)C3CCCN(S(=O)(=O)c4cccc5nsnc45)C3)sc2c1 (stereo not given)	31	17	45*	15	-18
C=CCc1cccc(/C=N/NC(=O)CNc2ccccc2)c1O	-27	-11	-2	46*	-14
CCC(CC)c1nnc(NC(=O)Oc2ccccc2)s1	2	30	43*	2	-3
Cn1c(CSCCOc2ccccc2)n[nH]c1=S	53*	-9	0	-5	-1
CSc1ccccc1C(=O)NCc1ccccc1C	-2	-6	1	-8	-13
CCCCOC(=O)c1ccc(NC(=O)C(=O)NCc2ccccn2)cc1	1	1	9	-6	-24
CCOc1ncccc1C(=O)OCC(=O)Nc1ccc(C(C)C)cc1	-8	-4	6	-14	-24
O=C(NC12CC3CC(CC(C3)C1)C2)N(Cc1ccccc1)Cc1ccncc1	x	1	7	-1	-19
CC(C)N=Cc1c(O)[nH]c2ccccc12	-15	14	46*	4	-17
CCSc1ccccc1C(=O)NC1CCCCC1	-4	-6	x	-10	-23
SMILES	KLK5 inh	FXIa inh	FXIIa inh	thrombin 1536	Furin inhibitor
Cc1csc(NC(=O)CSc2nnc(-c3ccoc3C)n2Cc2ccco2)n1	5	3	9	4	-29
COc1ccc(-c2[nH]nc3c2C(c2ccoc2)C(C#N)=C(N)O3)cc1 (stereo not given)	-6	10	15	2	-6
CCN1CCCC1CNC1=NCCCCC1 (stereo not given)	-17	2	15	4	-18
CC(=O)Nc1ccccc1OCC(=O)NCC(F)(F)F	10	2	7	-3	-17
O=C(NCc1cccnc1)c1cccc2c1C(=O)N(Cc1cccnc1)C2	-1	-4	-15	-13	-22
CCOc1ccc(NC(=O)N2CCC(c3nc4ccccc4[nH]3)CC2)cc1	-9	-3	9	2	-15
O=C(CN(C(=O)CSc1nnc(COc2ccccc2)o1)c1ccc(F)cc1)NC1CCCCC1	130*	6	31	25	-20
CNC(=S)N1CCC(NC(=O)c2ccco2)CC1	18	44*	25	29	-8
CCOc1cc(/C=N/Nc2nc(Nc3ccccc3)nc(N3CCCCC3)n2)ccc1OCC(=O)O	45*	24	19	-9	-8
O=C(Nc1ccc(N2CCOCC2)cc1)c1cnsn1	51*	2	6	13	-15
Cc1ccc(C)c(-c2nc3cc(N)ccc3o2)c1	-35	18	41*	-2	-11
Cc1occc1C(=O)NNC(=O)c1ccccc1C(=O)O	-7	-6	0	-5	-13
CCc1ccccc1NC(=O)c1nnn(CC(=O)Nc2cccc(C)c2)c1N	43*	-9	-2	-10	-4
Cc1ccc(C)c(NC(=O)c2nnn(Cc3ccccc3C)c2N)c1	-6	0	16	2	-20
COc1ccc(/C=N/NC(=O)c2sc3nc(C)cc(C)c3c2N)cc1	48*	27	87*	42*	0
CCn1cc(/C=N/NC(=O)c2ccc3c(c2)OCO3)cn1	-18	-5	-1	-9	-10
O=C(NCCSc1ccccc1)c1ccccc1	89*	-6	0	0	-7
O=C(OCc1csc(-c2ccccc2)n1)c1ccccc1O	-23	-5	0	0	-25
CCC(C)NC(=O)CSc1nc2ccsc2c(=O)n1NC(=O)c1ccccc1 (stereo not given)	33	20	41*	28	-14
CCc1ccccc1NC(=S)N(CCOC)C(C)c1ccco1 (stereo not given)	-4	-1	10	0	-7
N#CC1=C(N)NC(SCc2ccc(Br)cc2)=C(C#N)C12CCCCC2	-9	11	16	3	31*
COc1ccccc1NC(=O)CCS(=O)(=O)c1ccccc1	29	31	24	52*	-12
O=S(=O)(c1ccc(S(=O)(=O)N2CCCC2)cc1)N1CCCCCC1	-14	19	44*	-7	-20
C/C(CC(=O)NCCCN1CCOCC1)=N\NC(=O)COc1ccc(C)cc1	47*	3	24	11	-16
COC(=O)c1c(NC(=O)COC(=O)Cn2cnc3ccccc32)sc(C)c1C	37	44*	15	12	-2
COc1cc2c(cc1OC)CN(C(=O)c1cccc([N+](=O)[O-])c1)CC2	-1	-2	8	-6	-18
Cc1ccc(C2OC(=O)c3ccccc32)cc1 (stereo not given)	-20	-3	6	-8	-31
N#Cc1cc2c(nc1SCC(O)CS(=O)(=O)Cc1ccccc1)CCCC2 (stereo not given)	2	-1	8	-3	9
c1ccc(-c2csc(-n3cccn3)n2)cc1	3	-4	10	-9	-22
C#CCNC(=O)C1=C[C@@H](C2CC2)[C@H](CCCO)[C@@H](OCC)O1	-2	0	3	-3	-29
